Article PMC5970367 (Chembiochem : a European journal of chemical biology, 2017)
Where two headings read alike, the source gives them in different places.

Legend:
[1] = system: 5′-fluorescein labeled HCV SLIIb; experiment: Reaction kinetics via fluorescence; type: biochemical, hepatitis C virus; settings: pseudo Michaelis-Menten, catalytic efficiency
Outline: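 Copper–peptide complexes were formed at 1.1:1 peptide:Cu. Each complex was added to 333 nM 5′-fluorescein-SLIIb with 1 mM ascorbic acid and 1 mM H2O2 in 20 mM HEPES (pH 7.4, 100 mM NaCl) at 25 °C. Fluorescence loss was followed at ex 491/em 518 nm and converted to RNA concentration by a calibration curve. Initial velocities were plotted against catalyst concentration and fit to Michaelis–Menten to give KM and kcat. Values are the mean of ≥3 trials.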

[2] = system: fluorescein-labelled SLIIb; experiment: Reaction rates monitored by agarose gel electrophoresis; type: biochemical, hepatitis C virus; settings: addition of complex to SLIIb
[3] = system: 5′-fluorescein labeled HCV SLIIb; settings: pseudo Michaelis-Menten, fluorescence, cited from earlier work
[4] = system: fluorescein-labeled IRES SLIIb; experiment: Time-dependent MALDI-TOF mass spectrometry of SLIIb cleavage; type: biochemical, hepatitis C virus; settings: for Initial Rate (%Overhang/min), 2′, 3′-cPO4: overhang 2′,3′-cyclic phosphates; for Initial Rate (%Overhang/min), 2′, 3′-cPO4 / Initial Rate (%Overhang/min), 3′-AL / Initial Rate (%Overhang/min), 3′-OH / Initial Rate (%Overhang/min), 3′-PO4 / Initial Rate (%Overhang/min), 3′-PGA / Initial Rate (%Overhang/min), 3′-PG / Initial Rate (%Overhang/min), 5′-AL / Initial Rate (%Overhang/min), 5′-GemDiol / Initial Rate (%Overhang/min), 5′-OH / Initial Rate (%Overhang/min), 5′-PO4 / Initial Rate (%Overhang/min), 5′-PPA: MALDI-TOF time dependence; for Initial Rate (%Overhang/min), 3′-AL: overhang 3′-aldehyde; for Initial Rate (%Overhang/min), 3′-OH: overhang 3′-hydroxyl; for Initial Rate (%Overhang/min), 3′-PO4: overhang 3′-phosphates; for Initial Rate (%Overhang/min), 3′-PGA: overhang 3′-phosphoglycaldehyde; for Initial Rate (%Overhang/min), 3′-PG: overhang 3′-phosphoglycolate; for Initial Rate (%Overhang/min), 5′-AL: overhang 5′-aldehyde; for Initial Rate (%Overhang/min), 5′-GemDiol: overhang 5′-geminal diol; for Initial Rate (%Overhang/min), 5′-OH: overhang 5′-hydroxyl; for Initial Rate (%Overhang/min), 5′-PO4: overhang 5′-phosphate; for Initial Rate (%Overhang/min), 5′-PPA: overhang 5′-phosphopropenal; for Relative Initial Rate (Normalized Intensity/min × 1000), position A6 / Relative Initial Rate (Normalized Intensity/min × 1000), position A15 / Relative Initial Rate (Normalized Intensity/min × 1000), position A19 / Relative Initial Rate (Normalized Intensity/min × 1000), position A27 / Relative Initial Rate (Normalized Intensity/min × 1000), position A30 / Relative Initial Rate (Normalized Intensity/min × 1000), position C10 / Relative Initial Rate (Normalized Intensity/min × 1000), position C33 / Relative Initial Rate (Normalized Intensity/min × 1000), position G5 / Relative Initial Rate (Normalized Intensity/min × 1000), position G9 / Relative Initial Rate (Normalized Intensity/min × 1000), position G11 / Relative Initial Rate (Normalized Intensity/min × 1000), position G28 / Relative Initial Rate (Normalized Intensity/min × 1000), position U12 / Relative Initial Rate (Normalized Intensity/min × 1000), position U14 / Relative Initial Rate (Normalized Intensity/min × 1000), position U25 / Relative Initial Rate (Normalized Intensity/min × 1000), position U26 / Relative Initial Rate (Normalized Intensity/min × 1000), position U29 / Relative Initial Rate (Normalized Intensity/min × 1000), position U31: 10 μM SLIIb, 10 μM copper-peptide
Outline: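 Reactions contained 10 μM Fl-SLIIb, 10 μM Cu–peptide, 1 mM ascorbate and 1 mM H2O2, and were sampled at 2–180 min. They were quenched on ice, C18-desalted, and analysed by negative-ion reflectron MALDI-TOF (HPA/ammonium citrate matrix, ≥1000 shots). Peaks with m/z >1500 and S/N >5 were assigned against expected product masses. Products were summed per overhang type and expressed as a fraction at each time point. Initial rate was taken from the linear region (first ~40 min).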

Substance | kcat/KM [1] [M⁻¹ s⁻¹] | Initial Rate (%Overhang/min), 2′, 3′-cPO4 [4] [%Overhang/min] | Initial Rate (%Overhang/min), 3′-AL [4] [%Overhang/min] | Initial Rate (%Overhang/min), 3′-OH [4] [%Overhang/min] | Initial Rate (%Overhang/min), 3′-PO4 [4] [%Overhang/min] | Initial Rate (%Overhang/min), 3′-PGA [4] [%Overhang/min] | Initial Rate (%Overhang/min), 3′-PG [4] [%Overhang/min] | Initial Rate (%Overhang/min), 5′-AL [4] [%Overhang/min] | Initial Rate (%Overhang/min), 5′-GemDiol [4] [%Overhang/min] | Initial Rate (%Overhang/min), 5′-OH [4] [%Overhang/min] | Initial Rate (%Overhang/min), 5′-PO4 [4] [%Overhang/min] | Initial Rate (%Overhang/min), 5′-PPA [4] [%Overhang/min] | Relative Initial Rate (Normalized Intensity/min × 1000), position A6 [4] | Relative Initial Rate (Normalized Intensity/min × 1000), position A15 [4] | Relative Initial Rate (Normalized Intensity/min × 1000), position A19 [4] | Relative Initial Rate (Normalized Intensity/min × 1000), position A27 [4] | Relative Initial Rate (Normalized Intensity/min × 1000), position A30 [4] | Relative Initial Rate (Normalized Intensity/min × 1000), position C10 [4] | Relative Initial Rate (Normalized Intensity/min × 1000), position C33 [4] | Relative Initial Rate (Normalized Intensity/min × 1000), position G5 [4] | also measured
GGHKRFK-Cu [11-Cu] | 367 | – | – | – | – | – | – | – | – | – | – | – | – | – | – | – | – | – | – | – | precipitation from solution on addition to SLIIb [2]: significant precipitation
GGhyrfk-Cu [2-Cu] | – | – | – | – | – | – | – | – | – | – | – | – | – | – | – | – | – | – | – | – | Km ([3]; ref 4d): 7.9 ± 1.2 µM; kcat ([3]; ref 4d): 0.00233 ± 0.00017 s⁻¹; kcat/KM ([3]; ref 4d): 300 M⁻¹ s⁻¹
GGHYrFK-Cu [1-Cu] | – | – | – | – | – | – | – | – | – | – | – | – | – | – | – | – | – | – | – | – | Km ([3]; ref 4b): 0.8 ± 0.1 µM; kcat ([3]; ref 4b): 0.00883 ± 0.00033 s⁻¹; kcat/KM ([3]; ref 4b): 11000 M⁻¹ s⁻¹
GGHYRFK-Cu [3-Cu] | 23.3 | 0.7 ± 0.3 | 0.8 ± 0.1 | 1.1 ± 0.5 | 0.4 ± 0.1 | 0.3 ± 0.1 | 0.2 ± 0.1 | 0.7 ± 0.1 | 0.3 ± 0.1 | 2.0 ± 0.6 | 0.4 ± 0.1 | 0.3 ± 0.1 | - ^a | - ^a | - ^a | - ^a | - ^a | - ^a | - ^a | - ^a | Relative Initial Rate (Normalized Intensity/min × 1000), position G9 [4]: 1.4 ± 0.3 Normalized Intensity/min × 1000; Relative Initial Rate (Normalized Intensity/min × 1000), position G11 [4]: - ^a; Relative Initial Rate (Normalized Intensity/min × 1000), position G28 [4]: 1.0 ± 0.5 Normalized Intensity/min × 1000; Relative Initial Rate (Normalized Intensity/min × 1000), position U12 [4]: 1.2 ± 0.7 Normalized Intensity/min × 1000; Relative Initial Rate (Normalized Intensity/min × 1000), position U14 [4]: 1.2 ± 0.1 Normalized Intensity/min × 1000; Relative Initial Rate (Normalized Intensity/min × 1000), position U25 [4]: - ^a; Relative Initial Rate (Normalized Intensity/min × 1000), position U26 [4]: - ^a; Relative Initial Rate (Normalized Intensity/min × 1000), position U29 [4]: - ^a; Relative Initial Rate (Normalized Intensity/min × 1000), position U31 [4]: - ^a
GGHYRFA-Cu [7-Cu] | 417 | 0.1 ± 0.1 | 0.8 ± 0.1 | 0.4 ± 0.1 | 0.1 ± 0.1 | 0.6 ± 0.2 | 0.2 ± 0.1 | 1.5 ± 0.5 | 0.2 ± 0.1 | 1.1 ± 0.2 | 0.5 ± 0.2 | 0.5 ± 0.1 | - ^a | - ^a | 0.8 ± 0.4 Normalized Intensity/min × 1000 | - ^a | 1.0 ± 0.4 Normalized Intensity/min × 1000 | - ^a | - ^a | - ^a | Relative Initial Rate (Normalized Intensity/min × 1000), position G9 [4]: <1 Normalized Intensity/min × 1000; Relative Initial Rate (Normalized Intensity/min × 1000), position G11 [4]: 1.6 ± 0.7 Normalized Intensity/min × 1000; Relative Initial Rate (Normalized Intensity/min × 1000), position G28 [4]: - ^a; Relative Initial Rate (Normalized Intensity/min × 1000), position U12 [4]: <1 Normalized Intensity/min × 1000; Relative Initial Rate (Normalized Intensity/min × 1000), position U14 [4]: - ^a; Relative Initial Rate (Normalized Intensity/min × 1000), position U25 [4]: <1 Normalized Intensity/min × 1000; Relative Initial Rate (Normalized Intensity/min × 1000), position U26 [4]: <1 Normalized Intensity/min × 1000; Relative Initial Rate (Normalized Intensity/min × 1000), position U29 [4]: 2.9 ± 0.6 Normalized Intensity/min × 1000; Relative Initial Rate (Normalized Intensity/min × 1000), position U31 [4]: - ^a
